Results published in ChEMBL document CHEMBL1806449, “A class of Trp-Trp-AA-OBzl: Synthesis, in vitro anti-proliferation/in vivo anti-tumor evaluation, intercalation-mechanism investigation and 3D QSAR analysis” (Eur J Med Chem, 2011).
Peptide text beside a SMILES is read from it. * marks the point of attachment. OBn = c1ccc(CO*)cc1

How the values were obtained:
Mus musculus [1] = test: Acute toxicity in ICR mouse assessed as tremors at 500 mg/kg, ip administered qd for 7 days; type: organism-based; set-up: dose 500 mg/kg, route intraperitoneal; settings: in vivo, 168 h
Mus musculus [2] = test: Acute toxicity in ICR mouse assessed as tetanus at 500 mg/kg, ip administered qd for 7 days; type: organism-based; set-up: dose 500 mg/kg, route intraperitoneal; settings: in vivo, 168 h
[3] = Acute toxicity in ip dosed ICR mouse assessed as lethal dose; type: organism-based; settings: in vivo
Outline: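 Male ICR mice, 24 weeks old, got a single i.p. injection of 500 mg/kg in 0.2 ml NS (normal saline). They were watched for 7 days for neurotoxic behaviour (tremor, twitch, jumping, tetanus, supination) and for death.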

Mus musculus [4] = test: Acute toxicity in ICR mouse assessed as twitch at 500 mg/kg, ip administered qd for 7 days; type: organism-based; set-up: dose 500 mg/kg, route intraperitoneal; settings: in vivo, 168 h
K562 = test: Antiproliferative activity against human K562 cells after 48 hrs by MTT assay; type: functional, cell-based; settings: K562, 48 h
Mus musculus [5] = test: Toxicity in ICR mouse xenografted with mouse S180 cells assessed as effect on brain weight at 8.9 umol/kg; type: organism-based, CCRF S-180; settings: in vivo
Outline: (§1)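 S180-bearing male ICR mice (10–12 weeks; 1×10^7 cells s.c. right oxter; 12 per group), daily i.p. 8.9 µmol/kg for seven days starting 24 h after implantation; NS, cytarabine and doxorubicin controls; liver, brain, kidney weights, spleen index and body-weight gain recorded.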

Mus musculus [6] = test: Acute toxicity in ICR mouse assessed as jumping at 500 mg/kg, ip administered qd for 7 days; type: organism-based; set-up: dose 500 mg/kg, route intraperitoneal; settings: in vivo, 168 h
Mus musculus [7] = test: Acute toxicity in ICR mouse assessed as apparent changes in any organ at 500 mg/kg, ip administered qd for 7 days; type: organism-based; set-up: dose 500 mg/kg, route intraperitoneal; settings: in vivo, 168 h
Mus musculus [8] = test: Toxicity in ICR mouse xenografted with mouse S180 cells assessed as increase in spleen index at 8.9 umol/kg; type: organism-based, CCRF S-180; settings: in vivo; outline: as §1
H22 = test: Antiproliferative activity against mouse H22 cells after 48 hrs by MTT assay; type: functional, cell-based; settings: H22, 48 h
Mus musculus [9] = test: Toxicity in ICR mouse xenografted with mouse S180 cells assessed as increase in body weight at 8.9 umol/kg; type: organism-based, CCRF S-180; settings: in vivo; outline: as §1
Mus musculus [10] = test: Toxicity in ICR mouse xenografted with mouse S180 cells assessed as effect on liver weight at 8.9 umol/kg; type: organism-based, CCRF S-180; settings: in vivo; outline: as §1
Mus musculus [11] = test: Toxicity in ICR mouse xenografted with mouse S180 cells assessed as effect on kidney weight at 8.9 umol/kg; type: organism-based, CCRF S-180; settings: in vivo; outline: as §1
Mus musculus [12] = test: Acute toxicity in ICR mouse assessed as supination at 500 mg/kg, ip administered qd for 7 days; type: organism-based; set-up: dose 500 mg/kg, route intraperitoneal; settings: in vivo, 168 h
CCRF S-180 [13] = test: Antiproliferative activity against mouse S180 cells after 48 hrs by MTT assay; type: functional, cell-based; settings: CCRF S-180, 48 h
Mus musculus [14] = test: Acute toxicity in ICR mouse assessed as mortality at 500 mg/kg, ip administered qd for 7 days; type: organism-based; set-up: dose 500 mg/kg, route intraperitoneal; settings: in vivo, 168 h
B16 = test: Antiproliferative activity against mouse B16 cells after 48 hrs by MTT assay; type: functional, cell-based; settings: B16, 48 h
HepG2 = test: Antiproliferative activity against human HepG2 cells after 48 hrs by MTT assay; type: functional, cell-based; settings: HepG2, 48 h
CCRF S-180 [15] = test: Antitumor activity against mouse S180 cells xenografted in ICR mouse assessed as tumor growth inhibition at 8.9 umol/kg, ip administered 1 day after tumor inoculation qd for 7 days; type: functional; settings: CCRF S-180, ip, read-out: GI
Outline: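 Male ICR mice 10–12 weeks; S180 from ascites serially transplanted weekly; 1×10^7 viable cells in 0.2 ml NS implanted s.c. at right oxter; 24 h later randomized (10 per group); daily i.p. 8.9, 0.89 or 0.089 µmol/kg/day in 0.2 ml NS, 7 days; NS and cytarabine controls; sacrificed 24 h after last dose; inhibition % = [1−(Tw/Cw)]×100.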

SMILES | Activity (Mus musculus [1]) | Activity (Mus musculus [2]) | LD50 [3] | Activity (Mus musculus [4]) | IC50 (K562) | Activity (Mus musculus [5]) | Activity (Mus musculus [6]) | Activity (Mus musculus [7]) | Activity (Mus musculus [8]) | IC50 (H22) | Activity (Mus musculus [9]) | Activity (Mus musculus [10]) | Activity (Mus musculus [11]) | Activity (Mus musculus [12]) | IC50 (CCRF S-180 [13]) | Activity (Mus musculus [14]) | IC50 (B16) | IC50 (HepG2) | inhibition in vivo at 8.9 µmol/kg (CCRF S-180 [15])
C[C@H](NC(=O)[C@H](Cc1c[nH]c2ccccc12)NC(=O)[C@@H](N)Cc1c[nH]c2ccccc12)C(=O)OCc1ccccc1 (H-Trp-Trp-Ala-OBn) | Non-toxic | Non-toxic | > 500 mg/kg | Non-toxic | 18.4 µM | 0.27 g | Non-toxic | Non-toxic | 7.59 | 20.8 µM | 9.5 g | 1.77 g | 0.16 g | Non-toxic | 18.5 µM | Non-toxic | 23 µM | 20.1 µM | 50%
NC(=O)C[C@H](NC(=O)[C@H](Cc1c[nH]c2ccccc12)NC(=O)[C@@H](N)Cc1c[nH]c2ccccc12)C(=O)OCc1ccccc1 (H-Trp-Trp-Asn-OBn) | Non-toxic | Non-toxic | > 500 mg/kg | Non-toxic | 16.3 µM | 0.27 g | Non-toxic | Non-toxic | 7.81 | 18.7 µM | 9.96 g | 1.82 g | 0.16 g | Non-toxic | 15.5 µM | Non-toxic | 21.3 µM | 17.9 µM | 50.6%
NC(=O)CC[C@H](NC(=O)[C@H](Cc1c[nH]c2ccccc12)NC(=O)[C@@H](N)Cc1c[nH]c2ccccc12)C(=O)OCc1ccccc1 (H-Trp-Trp-Gln-OBn) | Non-toxic | Non-toxic | > 500 mg/kg | Non-toxic | 8.86 µM | 0.27 g | Non-toxic | Non-toxic | 7.96 | 10.7 µM | 9.89 g | 1.81 g | 0.16 g | Non-toxic | 8.74 µM | Non-toxic | 12 µM | 10.2 µM | 72%
N[C@@H](Cc1c[nH]c2ccccc12)C(=O)N[C@@H](Cc1c[nH]c2ccccc12)C(=O)N[C@@H](CCC(=O)O)C(=O)OCc1ccccc1 (H-Trp-Trp-Glu-OBn) | Non-toxic | Non-toxic | > 500 mg/kg | Non-toxic | 11 µM | 0.27 g | Non-toxic | Non-toxic | 7.92 | 13.7 µM | 9.94 g | 1.86 g | 0.17 g | Non-toxic | 13.4 µM | Non-toxic | 20.8 µM | 21 µM | 55.3%
CC(C)C[C@H](NC(=O)[C@H](Cc1c[nH]c2ccccc12)NC(=O)[C@@H](N)Cc1c[nH]c2ccccc12)C(=O)OCc1ccccc1 (H-Trp-Trp-Leu-OBn) | – | – | – | – | 116 µM | 0.26 g | – | – | 7.45 | 121 µM | 8.4 g | 1.7 g | 0.16 g | – | 118 µM | – | 124 µM | 123 µM | 3.29%
N[C@@H](Cc1c[nH]c2ccccc12)C(=O)N[C@@H](Cc1c[nH]c2ccccc12)C(=O)N[C@@H](Cc1c[nH]c2ccccc12)C(=O)OCc1ccccc1 (H-Trp-Trp-Trp-OBn) | – | – | – | – | 125 µM | 0.29 g | – | – | 7.75 | 98.1 µM | 8.71 g | 1.78 g | 0.16 g | – | 115 µM | – | 157 µM | 154 µM | 19.1%
